Assay results reported in paper PMC9200128 (Chemical Science, 2022).
No end group written: not given here.

Tests used:
[1] = Body weight of xenograft mice during treatment; format: in vivo; settings: 9 doses 5 mg kg−1, Fig. 6c
How it was run: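 MDA-MB-231 cells (3 × 10^6) injected subcutaneously into 7–8-week-old athymic nude (FOXN1NU) mice. Dosing started 28 days after inoculation and ran for 3 weeks: either 6 doses of peptide at 50 μM (0.875 mg kg−1; 17.5 microgram/mouse) or 9 doses of doxorubicin (5 mg kg−1). Body weight and tumour size were tracked throughout.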

MCF-10A cells = test: Uptake of fluorescein labelled peptide, confocal microscopy; format: cell-based, human; settings: 10 μM, confocal fluorescence; Fig. 1d, e
How it was run: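 MCF-10A cells were grown in 1:1 DMEM/Ham's F12 with 5% horse serum, EGF, insulin, hydrocortisone, cholera toxin and pen/strep. They were plated a day ahead at 2 × 10^5 in glass-bottom chamber dishes and exposed to fluorescein-labelled peptide (10 μM) for up to 24 h. Nuclei were stained with Hoechst 33342 and mitochondria with Rhodamine 800, then imaged by confocal microscopy over time. Data: 25 cells per field per time point, n = 5 independent experiments, mean ± SD.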

MDA-MB-231 cells = test: Uptake of fluorescein labelled peptide, confocal microscopy; format: cell-based, human; settings: 10 μM, confocal fluorescence, inside cells at 3 and 6 hours; Fig. 1d, e
[2] = test system: human embryonic kidney 293 HEK cells; test: Penetration and cytotoxicity in non-malignant immortalized cells; format: cell-based; settings: semi-confocal microscopy, 3h incubation; Fig. S2
[3] = test system: rat cardio myoblast H9C2 cells; test: as above; format: cell-based; settings: semi-confocal microscopy, 3h incubation; Fig. S2

Row | Molecule | body weight during treatment [1] | penetration of fluorescein-labelled peptide into MCF-10A cells (MCF-10A cells) | penetration of fluorescein-labelled peptide into MDA-MB-231 cells (MDA-MB-231 cells) | entry of fluorescein-labelled peptide into 293 HEK cells [2] | entry of fluorescein-labelled peptide into H9C2 cells [3]
1 | COc1cccc2c1C(=O)c1c(O)c3c(c(O)c1C2=O)C[C@@](O)(C(=O)CO)C[C@@H]3O[C@H]1C[C@H](N)[C@H](O)[C@H](C)O1 [doxorubicin] | severe decrease in body weight |  |  |  | 
2 | Fl-NAF-1^44-67: NAF-1^44-67 labelled with fluorescein ({5(6)‑carboxyfluorescein}-FLGVLALLGYLAVRPFLPKKKQQK; UniProt Q8N5K1 44-67, looked up, fragment) |  | did not permeate normal cells | preferentially penetrated MDA-MB-231 cancer cells | no entry | no entry
